Measurements reported in ChEMBL document CHEMBL1126849, “Synthesis of A-ring fluorinated derivatives of (17 alpha,20E/Z)-[125I]iodovinylestradiols: effect on receptor binding and receptor-mediated target tissue uptake” (J Med Chem, 1993).

What was measured:
Rattus norvegicus [1] = assay: Biodistribution in muscle of immature female rat after 3 hour administration of 3 micro Ci (111 kBq) in the absence of 60 microg estradiol; type: ADME, organism-based, Muscle tissue; conditions: in vivo
How it was run: (§1)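 Immature female Long Evans rats (21–24 days, 45–70 g), three to five per group, given 125I-labeled steroid (3 μCi, 111 kBq) by lateral tail vein without anesthesia. Vehicle: ethanol diluted in saline with 1% Tween-80, final ethanol 9%, 0.22 μm filtered. +E2 groups received 60 μg unlabeled estradiol co-injected. Killed under ether at set times; tissues KCl-washed, blotted, weighed, gamma counted; %ID/g, mean with SE.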

Rattus norvegicus [2] = assay: Biodistribution in fat of immature female rat after 1 hr administration of 3 micro Ci (111 kBq) in the absence of 60 microg estradiol; type: ADME, organism-based, Adipose tissue; conditions: in vivo
How it was run: (§2)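 Immature female Long Evans rats (21–24 days, 45–70 g), unanesthetized in retention cages, given 3 µCi (111 kBq) 125I-labeled steroid i.v. via lateral tail vein. Vehicle was ethanol diluted in saline containing 1% Tween-80, giving 9% ethanol final. The blocking group received 60 µg unlabeled estradiol co-injected. Rats were killed under ether by axillary bleeding, and tissues were KCl-washed and gamma-counted. Data are %ID/g, mean ± SE, n=3–5.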

Rattus norvegicus [3] = assay: Biodistribution in thyroid of immature female rat after 1 hr administration of 3 micro Ci (111 kBq) in the absence of 60 microg estradiol; type: ADME, organism-based, Thyroid gland; conditions: in vivo; how it was run: as §1
Rattus norvegicus [4] = assay: Biodistribution in uterus / spleen, muscle, lungs of immature female rat after 12 hour administration of 3 micro Ci (111 kBq) in the absence of 60 microg estradiol; type: ADME, organism-based; conditions: in vivo
How it was run: (§3)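 Immature female Long Evans rats (21–24 days, 45–70 g), 3–5 per group, unanesthetized in retention cages, given 3 μCi (111 kBq) 125I-labeled steroid by lateral tail vein. Vehicle: ethanol diluted with saline containing 1% Tween-80, final ethanol 9%. +E2 group co-injected 60 μg unlabeled estradiol (1 h only). Killed under ether; tissues KCl-washed, weighed, gamma-counted. Output: %ID/g (mean, SE) and uterus to blood or nontarget (muscle, spleen, lungs) ratios.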

Rattus norvegicus [5] = assay: Biodistribution in lungs of immature female rat after 12 hour administration of 3 micro Ci (111 kBq) in the absence of 60 microg estradiol; type: ADME, organism-based, Lung; conditions: in vivo; how it was run: as §1
Rattus norvegicus [6] = assay: Biodistribution in uterus / blood of immature female rat after 5 hour administration of 3 micro Ci (111 kBq) in the absence of 60 microg estradiol; type: ADME, organism-based; conditions: in vivo
How it was run: (§4)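 Same in vivo procedure: immature female Long Evans rats (21–24 days), three to five per group, 3 μCi (111 kBq) tracer i.v. via tail vein in 9% ethanol/saline/1% Tween-80, ± 60 μg estradiol co-injected at 1 h. Uterus %ID/g (gamma counting) divided by blood, or by nontarget organ (muscle, spleen, lungs), %ID/g to give ratios.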

Rattus norvegicus [7] = assay: Biodistribution in thyroid of immature female rat after 12 hour administration of 3 micro Ci (111 kBq) in the absence of 60 microg estradiol; type: ADME, organism-based, Thyroid gland; conditions: in vivo; how it was run: as §1
Rattus norvegicus [8] = assay: Biodistribution in liver of immature female rat after 5 hour administration of 3 micro Ci (111 kBq) in the absence of 60 microg estradiol; type: ADME, organism-based; conditions: in vivo; how it was run: as §2
Rattus norvegicus [9] = assay: Biodistribution in uterus / blood of immature female rat after 1 hr administration of 3 micro Ci (111 kBq) in the absence of 60 microg estradiol; type: ADME, organism-based; conditions: in vivo; how it was run: as §4
[10] = target: Estrogen receptor (Mus musculus) (UniProt O08537+P19785); assay: Relative binding affinity (RBA) against murine cytoplasmic estrogen receptor incubated at 0-4 degree Celsius for 18 hours; type: protein assay
Estrogen receptor (Mus musculus), sequence (O08537 whole entry, looked up): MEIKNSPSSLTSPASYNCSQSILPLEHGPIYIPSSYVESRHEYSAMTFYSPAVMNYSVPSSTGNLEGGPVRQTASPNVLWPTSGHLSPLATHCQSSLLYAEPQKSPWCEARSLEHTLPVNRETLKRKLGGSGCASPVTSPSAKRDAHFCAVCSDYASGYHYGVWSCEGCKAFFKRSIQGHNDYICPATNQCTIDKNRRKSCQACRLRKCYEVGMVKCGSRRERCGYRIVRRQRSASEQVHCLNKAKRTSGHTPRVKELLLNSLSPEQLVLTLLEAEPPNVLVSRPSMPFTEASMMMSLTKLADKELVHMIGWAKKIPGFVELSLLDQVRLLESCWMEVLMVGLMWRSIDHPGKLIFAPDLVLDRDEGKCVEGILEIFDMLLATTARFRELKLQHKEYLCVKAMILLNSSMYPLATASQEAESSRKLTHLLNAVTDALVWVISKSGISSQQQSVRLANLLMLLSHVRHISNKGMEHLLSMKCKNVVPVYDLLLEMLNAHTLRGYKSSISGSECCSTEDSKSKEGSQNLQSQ
Estrogen receptor (Mus musculus), sequence (P19785 whole entry, looked up): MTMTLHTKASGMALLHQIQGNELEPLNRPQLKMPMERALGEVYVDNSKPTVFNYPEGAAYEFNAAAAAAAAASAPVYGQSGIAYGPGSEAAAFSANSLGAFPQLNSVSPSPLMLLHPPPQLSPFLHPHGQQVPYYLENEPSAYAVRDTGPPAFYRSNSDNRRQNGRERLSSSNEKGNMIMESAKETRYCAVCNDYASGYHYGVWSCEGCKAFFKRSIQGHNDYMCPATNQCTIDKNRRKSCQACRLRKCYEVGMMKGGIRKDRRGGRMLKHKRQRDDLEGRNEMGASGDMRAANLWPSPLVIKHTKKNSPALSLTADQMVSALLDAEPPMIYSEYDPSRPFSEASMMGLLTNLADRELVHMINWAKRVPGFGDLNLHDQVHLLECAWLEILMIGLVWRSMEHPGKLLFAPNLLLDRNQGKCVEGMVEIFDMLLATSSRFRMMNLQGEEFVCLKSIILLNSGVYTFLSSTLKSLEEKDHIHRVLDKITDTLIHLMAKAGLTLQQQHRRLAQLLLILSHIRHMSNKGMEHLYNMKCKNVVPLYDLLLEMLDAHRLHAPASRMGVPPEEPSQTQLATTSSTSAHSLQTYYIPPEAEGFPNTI
How it was run: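 Competitive binding on murine uterine cytoplasmic extract with 20 nM [3H]estradiol and competitor steroids at 2 nM–20 μM, incubated 18 h at 0–4 °C. RBA = 100 × ratio of […] concentration giving 50% competition for specific binding. Mean of three experiments with SD.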

Rattus norvegicus [11] = assay: Biodistribution in uterus of immature female rat after 3 hour administration of 3 micro Ci (111 kBq) in the absence of 60 microg estradiol; type: ADME, organism-based; conditions: in vivo; how it was run: as §3
Rattus norvegicus [12] = assay: Biodistribution in kidney of immature female rat after 5 hour administration of 3 micro Ci (111 kBq) in the absence of 60 microg estradiol; type: ADME, organism-based; conditions: in vivo; how it was run: as §2
Rattus norvegicus [13] = assay: Biodistribution in spleen of immature female rat after 1 hr administration of 3 micro Ci (111 kBq) in the presence of (+E2); type: ADME, organism-based; conditions: in vivo; how it was run: as §1
Rattus norvegicus [14] = assay: Biodistribution in spleen of immature female rat after 1 hr administration of 3 micro Ci (111 kBq) in the absence of 60 microg estradiol; type: ADME, organism-based; conditions: in vivo; how it was run: as §1
Rattus norvegicus [15] = assay: Biodistribution in uterus of immature female rat after 12 hour administration of 3 micro Ci (111 kBq) in the absence of 60 microg estradiol; type: ADME, organism-based; conditions: in vivo; how it was run: as §3
Rattus norvegicus [16] = assay: Biodistribution in uterus / blood of immature female rat after 1 hr administration of 3 micro Ci (111 kBq) in the presence of (+E2); type: ADME, organism-based; conditions: in vivo; how it was run: as §4
Rattus norvegicus [17] = assay: Biodistribution in blood of immature female rat after 1 hr administration of 3 micro Ci (111 kBq) in the presence of (+E2); type: ADME, organism-based; conditions: in vivo; how it was run: as §2
Rattus norvegicus [18] = assay: Biodistribution in lungs of immature female rat after 5 hour administration of 3 micro Ci (111 kBq) in the absence of 60 microg estradiol; type: ADME, organism-based, Lung; conditions: in vivo; how it was run: as §1
Rattus norvegicus [19] = assay: Biodistribution in spleen of immature female rat after 5 hour administration of 3 micro Ci (111 kBq) in the absence of 60 microg estradiol; type: ADME, organism-based; conditions: in vivo; how it was run: as §1
Rattus norvegicus [20] = assay: Biodistribution in uterus of immature female rat after 5 hour administration of 3 micro Ci (111 kBq) in the absence of 60 microg estradiol; type: ADME, organism-based; conditions: in vivo; how it was run: as §3
Rattus norvegicus [21] = assay: Biodistribution in fat of immature female rat after 12 hour administration of 3 micro Ci (111 kBq) in the absence of 60 microg estradiol; type: ADME, organism-based, Adipose tissue; conditions: in vivo; how it was run: as §2
Rattus norvegicus [22] = assay: Biodistribution in fat of immature female rat after 1 hr administration of 3 micro Ci (111 kBq) in the presence of (+E2); type: ADME, organism-based, Adipose tissue; conditions: in vivo; how it was run: as §2
Rattus norvegicus [23] = assay: Biodistribution in uterus / spleen, muscle, lungs of immature female rat after 1 hr administration of 3 micro Ci (111 kBq) in the presence of (+E2); type: ADME, organism-based; conditions: in vivo; how it was run: as §4
Rattus norvegicus [24] = assay: Biodistribution in uterus of immature female rat after 1 hr administration of 3 micro Ci (111 kBq) in the presence of (+E2); type: ADME, organism-based; conditions: in vivo; how it was run: as §3
Rattus norvegicus [25] = assay: Biodistribution in uterus / blood of immature female rat after 3 hour administration of 3 micro Ci (111 kBq) in the absence of 60 microg estradiol; type: ADME, organism-based; conditions: in vivo; how it was run: as §4
Rattus norvegicus [26] = assay: Biodistribution in liver of immature female rat after 1 hr administration of 3 micro Ci (111 kBq) in the presence of (+E2); type: ADME, organism-based; conditions: in vivo; how it was run: as §2
Rattus norvegicus [27] = assay: Biodistribution in fat of immature female rat after 3 hour administration of 3 micro Ci (111 kBq) in the absence of 60 microg estradiol; type: ADME, organism-based, Adipose tissue; conditions: in vivo; how it was run: as §2
Rattus norvegicus [28] = assay: Biodistribution in thyroid of immature female rat after 3 hour administration of 3 micro Ci (111 kBq) in the absence of 60 microg estradiol; type: ADME, organism-based, Thyroid gland; conditions: in vivo; how it was run: as §1
Rattus norvegicus [29] = assay: Biodistribution in lungs of immature female rat after 1 hr administration of 3 micro Ci (111 kBq) in the presence of (+E2); type: ADME, organism-based, Lung; conditions: in vivo; how it was run: as §2
Rattus norvegicus [30] = assay: Biodistribution in lungs of immature female rat after 3 hour administration of 3 micro Ci (111 kBq) in the absence of 60 microg estradiol; type: ADME, organism-based, Lung; conditions: in vivo; how it was run: as §1

Row | ID/g (Rattus norvegicus [1]) [%] | ID/g (Rattus norvegicus [2]) [%] | ID/g (Rattus norvegicus [3]) [%] | uterus to nontarget tissue ratio (Rattus norvegicus [4]) [%] | ID/g (Rattus norvegicus [5]) [%] | uterus to blood ratio (Rattus norvegicus [6]) [%] | ID/g (Rattus norvegicus [7]) [%] | ID/g (Rattus norvegicus [8]) [%] | uterus-to-blood ratio of %ID/g (Rattus norvegicus [9]) [%] | RBA [10] | ID/g (Rattus norvegicus [11]) [%] | ID/g (Rattus norvegicus [12]) [%] | ID/g (Rattus norvegicus [13]) [%] | ID/g (Rattus norvegicus [14]) [%] | ID/g (Rattus norvegicus [15]) [%] | uterus/blood %ID/g ratio (Rattus norvegicus [16]) [%] | ID/g (Rattus norvegicus [17]) [%] | ID/g (Rattus norvegicus [18]) [%] | ID/g (Rattus norvegicus [19]) [%] | ID/g (Rattus norvegicus [20]) [%] | SMILES | also measured
1 | 0.43 | 0.03 | 61 | 15.57 | 0.23 | 16.4 | 217 | 3.6 | 12.53 | 36.4 | 5.29 | 0.89 | 1.29 | 0.68 | 3.02 | 2.68 | 0.44 | 0.77 | 0.8 | 6.44 | C[C@@H]1Cc2c(ccc(O)c2F)[C@H]2CC[C@@]3(C)[C@@H](CC[C@@]3(O)/C=C/I)[C@H]12 | ID/g (Rattus norvegicus [21]): 1.67%; ID/g (Rattus norvegicus [22]): 5.65%; uterus-to-nontarget tissue uptake ratio (Rattus norvegicus [23]): 0.85%; ID/g (Rattus norvegicus [24]): 1.14%; uterus to blood %ID/g ratio (unitless) (Rattus norvegicus [25]): 17.28%; ID/g (Rattus norvegicus [26]): 5.84%; ID/g (Rattus norvegicus [27]): 4%; ID/g (Rattus norvegicus [28]): 70%; ID/g (Rattus norvegicus [29]): 1.86%; ID/g (Rattus norvegicus [30]): 0.93%
2 | 0.15 | 1.5 | 78 | 2.55 | 0.12 | 3.69 | 446 | 1.38 | 4.49 | 12.1 | 0.85 | 0.26 | 0.45 | 0.31 | 0.35 | 1.34 | 0.29 | 0.22 | 0.18 | 0.63 | C[C@@H]1Cc2cc(O)c(F)cc2[C@H]2CC[C@@]3(C)[C@@H](CC[C@@]3(O)/C=C/I)[C@H]12 | ID/g (Rattus norvegicus [21]): 0.92%; ID/g (Rattus norvegicus [22]): 1.48%; uterus-to-nontarget tissue uptake ratio (Rattus norvegicus [23]): 1.09%; ID/g (Rattus norvegicus [24]): 0.39%; uterus to blood %ID/g ratio (unitless) (Rattus norvegicus [25]): 4.11%; ID/g (Rattus norvegicus [26]): 2.28%; ID/g (Rattus norvegicus [27]): 1.36%; ID/g (Rattus norvegicus [28]): 197%; ID/g (Rattus norvegicus [29]): 0.53%; ID/g (Rattus norvegicus [30]): 0.28%
